The source made the active and inactive calls. The rule behind the calls is not given here.
Assays:
HCT-8 [1] = experiment: Induction of nitric oxide release in human HCT8 cells at 100 uM incubated for 150 mins by Griess assay; format: functional, cell-based
Outline: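 Cells (1 × 10^6/well) treated in triplicate with compound at 100 µM for 150 min. Lysates mixed with Griess reagent for 10 min at 37 °C and read at 540 nm. Nitrite quantified from a sodium nitrite standard curve; 0.4% DMSO-treated cells served as background. Mean ± SD of three experiments.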

HCT-8 [2] = experiment: Antiproliferative activity against human HCT8 cells assessed as inhibition of cell proliferation at 0.25 uM after 24 hrs by MTT assay; format: functional, cell-based
HCT-8 [3] = experiment: Antiproliferative activity against human HCT8 cells assessed as inhibition of cell proliferation at 0.25 uM dosed 1 hr after NO scavenger carboxy-PTIO treatment and measured after 24 hrs by MTT assay; format: functional
HCT-8 [4] = experiment: Induction of nitric oxide release in human HCT8 cells at 150 uM incubated for 150 mins after 150 mins of pre-treatment with 0.75 uM to 192 uM pepT1 substrate Gly-Sar by Griess assay; format: functional, cell-based
Outline: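 Cells pretreated with Gly-Sar (0.75–192 µM, nine levels) for 150 min, then given compound at 150 µM for 150 min. Intracellular nitrite in lysates measured with Griess reagent (10 min, 37 °C, 540 nm) against a sodium nitrite standard curve. Mean ± SD of three experiments.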

HCT-8 [5] = experiment: Inhibition of HIF-1alpha protein expression in FU-resistant human HCT8 cells at 0.25 to 1 uM incubated for 24 hrs by Western blotting method; format: functional, cell-based
Outline: (§1)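 Cells (1 x 10^6) grown 24 h in 6 cm dishes, then exposed in duplicate for 24 h to 0.25, 0.5 or 1 µM compound, with or without PTIO. Lysates (20 µg/lane) were run on 7.5% SDS-PAGE, blotted to PVDF and blocked in 5% milk. HRP secondaries with ECL detection; bands quantified by densitometry against β-actin or GAPDH. Three separate experiments, mean ± SD.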

[6] = biological target: RAC-alpha serine/threonine-protein kinase (Homo sapiens) (UniProt P31749); experiment: Inhibition of AKT protein phosphorylation in human HCT8 cells at 0.25 to 1 uM incubated for 24 hrs by Western blotting method; format: cell-based; conditions: HCT-8; outline: as §1
HCT-8 [7] = experiment: Inhibition of P-gp protein expression in FU-resistant human HCT8 cells at 0.25 to 1 uM incubated for 24 hrs by Western blotting method; format: functional, cell-based; outline: as §1
HCT-8 [8] = experiment: Inhibition of MRP1 protein expression in FU-resistant human HCT8 cells at 1 uM in presence of NO scavenger carboxy-PTIO incubated for 24 hrs by Western blotting method; format: functional, cell-based; outline: as §1
[9] = Toxicity in female ICR mouse assessed as mouse mortality at 2.38 x 10^3 umol/kg administered as single dose via oral gavage measured up to 14 days post treatment; format: organism-based; conditions: in vivo
Outline: (§2)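 Female or male adult ICR mice, 10 per sex group, were randomised and given a single oral gavage dose of 2,000 mg/kg in cremophor-EL/DMSO/PBS (1:1:8). Total mortality was recorded over days 1–14, and body weight on days 0, 7 and 14 as mean ± SD.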

[10] = Toxicity in male ICR mouse assessed as mouse mortality at 2.38 x 10^3 umol/kg administered as single dose via oral gavage measured up to 14 days post treatment; format: organism-based; conditions: in vivo; outline: as §2
Mus musculus [11] = experiment: Toxicity in male ICR mouse assessed as body weight level at 2.38 x 10^3 umol/kg administered as single dose via oral gavage measured on day 14 post treatment (reference value: 19.5 +/- 0.85 g); format: organism-based; conditions: in vivo
Mus musculus [12] = experiment: Toxicity in nude BALB/c mouse xenografted with FU-resistant human HCT8 cells assessed as body weight level at 17.8 umol/kg administered as via oral gavage daily for 21 days (reference value: 22.3 +/- 1.9 g); format: organism-based, HCT-8; conditions: in vivo, 504 h
Outline: (§3)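 Male BALB/c nude mice, 6-8 weeks old, inoculated s.c. in right flank with HCT-8/5-FU cells (2 × 10^6/mouse). Once tumors reached 180-200 mm3 (9-11 days post-implantation), mice were randomized and dosed by gavage daily for 21 consecutive days in cremophor-EL/DMSO/PBS (1:1:8) (vehicle alone 0.2 mL). Body weights recorded on day 1 and day 21. Organ size, color and weights were inspected for liver, kidney, lung and heart. n = 8 per group; mean ± SD.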

Mus musculus [13] = experiment: Toxicity in nude BALB/c mouse xenografted with FU-resistant human HCT8 cells assessed as body weight level at 35.7 umol/kg administered as via oral gavage daily for 21 days (reference value: 21.1 +/- 1.5 g); format: organism-based, HCT-8; conditions: in vivo, 504 h; outline: as §3
[14] = Antitumor activity against FU-resistant human HCT8 cells xenografted in nude BALB/c mouse assessed as reduction in tumor weight at 35.7 umol/kg administered as via oral gavage daily for 21 days; format: functional; conditions: HCT-8, po, 504 h
Outline: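 Male BALB/c nude mice, 6–8 weeks old, inoculated s.c. in the right flank with HCT-8/5-FU cells (2 × 10^6). Once tumors reached 180–200 mm3 (days 9–11), mice were randomized (n = 8) to daily oral gavage for 21 days in cremophor-EL/DMSO/PBS (1:1:8). Tumor volume = W2(L/2), caliper-measured every other day, blinded; tumors weighed at end.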

Mus musculus [15] = experiment: Toxicity in nude BALB/c mouse xenografted with FU-resistant human HCT8 cells assessed as abnormal size changes in lung at 17.8 to 35.7 umol/kg administered as via oral gavage daily for 21 days; format: organism-based, HCT-8; conditions: in vivo, 504 h
Outline: (§4)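 Male BALB/c nude mice aged 6-8 weeks, implanted s.c. in the right flank with HCT-8/5-FU cells (2 × 10^6). Once tumors reached 180-200 mm3 (days 9-11), randomized to daily gavage for 21 days in cremophor-EL/DMSO/PBS (1:1:8), 0.2 mL. At the end, liver, kidney, lung and heart checked for size, colour and weight. n = 8 per group.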

Mus musculus [16] = experiment: Toxicity in nude BALB/c mouse xenografted with FU-resistant human HCT8 cells assessed as abnormal size changes in heart at 17.8 to 35.7 umol/kg administered as via oral gavage daily for 21 days; format: organism-based, HCT-8; conditions: in vivo, 504 h; outline: as §4
Mus musculus [17] = experiment: Toxicity in nude BALB/c mouse xenografted with FU-resistant human HCT8 cells assessed as abnormal weight changes in lung at 17.8 to 35.7 umol/kg administered as via oral gavage daily for 21 days; format: organism-based, HCT-8; conditions: in vivo, 504 h; outline: as §3
Mus musculus [18] = experiment: Toxicity in nude BALB/c mouse xenografted with FU-resistant human HCT8 cells assessed as abnormal weight changes in heart at 17.8 to 35.7 umol/kg administered as via oral gavage daily for 21 days; format: organism-based, HCT-8; conditions: in vivo, 504 h; outline: as §4
Mus musculus [19] = experiment: Toxicity in nude BALB/c mouse xenografted with FU-resistant human HCT8 cells assessed as abnormal size changes in heart at 59.4 umol/kg administered as via oral gavage daily for 21 days; format: organism-based, HCT-8; conditions: in vivo, 504 h; outline: as §4
Mus musculus [20] = experiment: Toxicity in nude BALB/c mouse xenografted with FU-resistant human HCT8 cells assessed as abnormal weight changes in liver at 59.4 umol/kg administered as via oral gavage daily for 21 days; format: organism-based, HCT-8; conditions: in vivo, 504 h; outline: as §3
[21] = biological target: Signal transducer and activator of transcription 3 (Homo sapiens) (UniProt P40763); experiment: Inhibition of STAT3 protein phosphorylation in FU-resistant human HCT8 cells at 1 uM incubated for 24 hrs by Western blotting method; format: cell-based; conditions: HCT-8; outline: as §1
[22] = biological target: RAC-alpha serine/threonine-protein kinase (Homo sapiens) (UniProt P31749); experiment: Inhibition of AKT protein phosphorylation in human HCT8 cells at 1 uM incubated for 24 hrs by Western blotting method; format: cell-based; conditions: HCT-8; outline: as §1
HCT-8 [23] = experiment: Inhibition of BCRP protein expression in FU-resistant human HCT8 cells at 1 uM incubated for 24 hrs by Western blotting method; format: functional, cell-based; outline: as §1

Chain of RAC-alpha serine/threonine-protein kinase (Homo sapiens) (P31749 whole entry): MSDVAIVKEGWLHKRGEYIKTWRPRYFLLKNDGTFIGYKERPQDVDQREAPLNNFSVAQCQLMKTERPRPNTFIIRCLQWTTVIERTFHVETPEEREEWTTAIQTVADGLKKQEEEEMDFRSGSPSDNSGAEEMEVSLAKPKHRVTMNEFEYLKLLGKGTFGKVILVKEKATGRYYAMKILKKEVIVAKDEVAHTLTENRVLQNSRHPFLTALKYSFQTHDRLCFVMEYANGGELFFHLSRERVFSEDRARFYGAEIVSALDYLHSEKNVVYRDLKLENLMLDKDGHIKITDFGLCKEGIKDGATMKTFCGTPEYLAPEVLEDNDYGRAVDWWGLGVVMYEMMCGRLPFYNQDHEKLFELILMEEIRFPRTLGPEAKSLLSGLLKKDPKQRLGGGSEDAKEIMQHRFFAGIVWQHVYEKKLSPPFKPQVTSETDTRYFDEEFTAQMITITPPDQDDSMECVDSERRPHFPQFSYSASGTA
Chain of Signal transducer and activator of transcription 3 (Homo sapiens) (P40763 whole entry): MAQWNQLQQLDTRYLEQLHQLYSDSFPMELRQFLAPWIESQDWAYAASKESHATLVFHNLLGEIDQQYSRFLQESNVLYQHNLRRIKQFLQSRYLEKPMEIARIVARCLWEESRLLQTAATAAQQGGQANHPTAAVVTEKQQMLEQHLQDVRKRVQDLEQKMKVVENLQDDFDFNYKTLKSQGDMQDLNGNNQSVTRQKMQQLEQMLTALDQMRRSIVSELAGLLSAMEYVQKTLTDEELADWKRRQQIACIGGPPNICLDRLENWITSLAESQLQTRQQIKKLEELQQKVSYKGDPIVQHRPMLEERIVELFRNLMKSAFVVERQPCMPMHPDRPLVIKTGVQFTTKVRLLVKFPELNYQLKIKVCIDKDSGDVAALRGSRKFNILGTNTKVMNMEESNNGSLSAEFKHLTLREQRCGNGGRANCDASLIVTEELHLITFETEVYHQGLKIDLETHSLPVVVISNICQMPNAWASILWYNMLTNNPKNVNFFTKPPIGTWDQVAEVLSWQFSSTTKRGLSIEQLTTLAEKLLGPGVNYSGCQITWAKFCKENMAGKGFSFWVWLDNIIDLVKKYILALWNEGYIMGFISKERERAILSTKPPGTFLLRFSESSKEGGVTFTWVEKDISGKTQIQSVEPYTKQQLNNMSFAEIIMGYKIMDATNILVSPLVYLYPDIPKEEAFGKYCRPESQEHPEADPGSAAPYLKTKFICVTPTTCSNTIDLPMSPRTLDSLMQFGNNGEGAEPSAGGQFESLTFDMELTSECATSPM

In the case of `CC1(C)CC[C@]2(C(=O)NCC(=O)OCC#CCOc3no[n+]([O-])c3S(=O)(=O)c3ccccc3)CC[C@]3(C)[C@H](C(=O)C=C4[C@@]5(C)C=C(C#N)C(=O)C(C)(C)[C@@H]5CC[C@]43C)[C@@H]2C1`, the Activity (HCT-8 [1]) is reported as “Active”, the Activity (HCT-8 [2]) is reported as “Active” and the inhibition (HCT-8 [3]) is reported as “inactive”. The Activity (HCT-8 [4]) was “inactive”, the inhibition (HCT-8 [5]) was “Dose-dependent effect” and the inhibition [6] was “Dose-dependent effect”. For the same compound, the inhibition (HCT-8 [7]) was “Dose-dependent effect”, the inhibition (HCT-8 [8]) was “inactive” and the mortality at 336 h [9] was 0%. The mortality at 336 h [10] was 0%, the Activity (Mus musculus [11]) was 31.9 g and the Activity (Mus musculus [12]) was 17.5 g. The Activity (Mus musculus [13]) was 16.7 g, the inhibition in vivo at 35.7 µmol/kg [14] was 60.8% and the Activity (Mus musculus [15]) was “Non-toxic”. For the same compound, the Activity (Mus musculus [16]) was “Non-toxic”, the Activity (Mus musculus [17]) was “Non-toxic” and the Activity (Mus musculus [18]) was “Non-toxic”.
With `COC(=O)[C@]12CCC(C)(C)C[C@H]1[C@H]1C(=O)C=C3[C@@]4(C)C=C(C#N)C(=O)C(C)(C)[C@@H]4CC[C@@]3(C)[C@]1(C)CC2` [BARDOXOLONE METHYL] the Activity (Mus musculus [19]) was “Non-toxic”, the Activity (Mus musculus [20]) was “Non-toxic” and the inhibition [21] was “Active”. For the same compound, the inhibition [22] was “Active” and the inhibition (HCT-8 [23]) was “inactive”.
